Bioassay records: PubChem BioAssay, several laboratories
Compounds with a hit are over-represented: about 3.5% of the library has one in this group of screens.
MEKK2 WT-MEK5: raises or lowers MEK5 binding to wildtype human MEKK2 PB1 domain | AID 1531 | 290,000 tested, 1.1% active | binding response (% of control), % at 10 µM | Q9Y2U5 | bead flow cytometry, Alexa488-MEK5 binding to MEKK2 WT; actives lie on both sides; in the data active = binding response below about 67% or above about 130%
ABCG2 block: blocks JC-1 efflux by human ABCG2 transporter; Q9UNQ0; IgMXP3 cells, flow cytometry; inhibition, % at 6.6 µM; 190,000 tested, 0.1% active; AID 1325;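 active = inhibition above 80%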
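Test system: IgMXP3 (ABCG2) plus far-red-tagged CCRF-Adr (ABCB1) cells / Amount: 3 million cells/mL in well / Reagent: JC-1 transporter substrate / Timing: 10 min compound exposure, 25 °C / Signal: flow cytometry, 530 nm JC-1 signal / Read-out: percent efflux inhibition, scaled nicardipine 100% to DMSO 0% / Benchmarks: nicardipine as high control, DMSO as low control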
WT yeast gro inh: growth inhibition of WT yeast, mitochondrial fusion screen | mitochondrial fusion phenotypic screen, WT strain | inhibition, % at 10 µM | 190,000 tested, 2.1% active | AID 1362; in the data active = inhibition above about 58%; tested in S. cerevisiae
MEKK2mut PB1 HTS: signal of MEK5 binding to mutant human MEKK2 PB1 domain; bead flow cytometry, Alexa488-MEK5 binding to MEKK2 mutant; percent response, % at 10 µM; 290,000 tested, 0.35% active; AID 1530; in the data active = percent response above about 24%, passing the limit was not always enough
MEKK3 PB1 HTS: raises or lowers MEK5 binding to the human MEKK3 PB1 domain. 290,000 tested, 1.4% active. Q99759. bead-based flow cytometry, Alexa488-MEK5 binding to MEKK3; actives lie on both sides; 0 = blocked by unlabeled MEK5, 100 = vehicle. binding response (% of control), % at 10 µM;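 active = binding response more than 3 SD above or below the average of its plate-row segment, actives on both sides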;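 note: Alexa488 bead fluorescence after subtracting the streptavidin-only scavenger bead signal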
ABCB1 inh: human ABCB1 inhibition, ABCG2 as counter-screen; 190,000 tested, 0.067% active; inhibition, % at 6.6 µM; CCRF-Adr cells, JC-1 efflux, flow cytometry; P08183; in the data active = inhibition above about 40%;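 note: higher value means more JC-1 retained so stronger ABCB1 efflux block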
Target sequence (P08183 whole entry, looked up): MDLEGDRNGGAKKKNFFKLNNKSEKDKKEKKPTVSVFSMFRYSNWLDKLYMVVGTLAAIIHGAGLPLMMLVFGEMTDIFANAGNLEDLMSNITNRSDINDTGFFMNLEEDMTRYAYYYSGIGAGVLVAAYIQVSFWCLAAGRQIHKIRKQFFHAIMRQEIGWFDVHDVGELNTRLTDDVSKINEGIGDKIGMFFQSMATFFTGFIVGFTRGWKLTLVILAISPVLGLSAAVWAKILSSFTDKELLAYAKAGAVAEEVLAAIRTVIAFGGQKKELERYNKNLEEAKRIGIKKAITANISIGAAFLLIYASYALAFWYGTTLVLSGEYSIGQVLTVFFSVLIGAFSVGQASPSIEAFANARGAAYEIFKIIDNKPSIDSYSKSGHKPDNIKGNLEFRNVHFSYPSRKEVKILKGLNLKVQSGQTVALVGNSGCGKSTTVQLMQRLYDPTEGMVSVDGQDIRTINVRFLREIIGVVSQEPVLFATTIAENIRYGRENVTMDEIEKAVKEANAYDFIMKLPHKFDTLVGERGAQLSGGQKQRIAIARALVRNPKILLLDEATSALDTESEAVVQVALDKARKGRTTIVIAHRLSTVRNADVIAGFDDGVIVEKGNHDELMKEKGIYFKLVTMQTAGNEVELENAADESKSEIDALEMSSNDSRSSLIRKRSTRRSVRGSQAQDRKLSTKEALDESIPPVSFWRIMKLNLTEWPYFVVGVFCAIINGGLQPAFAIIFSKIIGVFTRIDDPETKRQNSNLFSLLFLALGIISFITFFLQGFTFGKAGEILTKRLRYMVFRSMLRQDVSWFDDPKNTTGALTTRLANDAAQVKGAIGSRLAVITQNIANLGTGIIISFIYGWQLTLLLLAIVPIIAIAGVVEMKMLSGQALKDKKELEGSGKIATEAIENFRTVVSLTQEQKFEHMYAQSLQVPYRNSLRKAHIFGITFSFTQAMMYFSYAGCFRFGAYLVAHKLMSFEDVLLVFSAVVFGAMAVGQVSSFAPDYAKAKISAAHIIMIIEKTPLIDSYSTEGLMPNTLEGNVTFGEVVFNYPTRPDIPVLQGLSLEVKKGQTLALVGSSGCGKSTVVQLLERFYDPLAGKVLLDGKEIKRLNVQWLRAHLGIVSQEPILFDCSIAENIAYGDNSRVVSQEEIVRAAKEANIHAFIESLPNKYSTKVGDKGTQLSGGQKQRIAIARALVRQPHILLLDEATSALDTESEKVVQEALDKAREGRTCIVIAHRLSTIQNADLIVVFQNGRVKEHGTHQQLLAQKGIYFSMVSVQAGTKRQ
MEKK2wt confirm: raises or lowers MEK5 binding to wildtype human MEKK2, retest; binding response (% of control), % at 10 µM; shares compounds with MEKK3 PB1 HTS; AID 1892; bead flow cytometry, Alexa488-MEK5 binding to MEKK2 WT; actives lie on both sides; 5,900 tested, 2.4% active; in the data active = binding response below about 16% or above about 210%; inactive = in between
MEKK2mut confirm: signal of MEK5 binding to mutant human MEKK2, retest; shares compounds with MEKK3 PB1 HTS; bead flow cytometry, Alexa488-MEK5 binding to MEKK2 mutant; percent response, % at 10 µM; 5,900 tested, 2% active; AID 1893; in the data active = percent response mostly above about 71%, no sharp cut-off; inactive = mostly below about 38%;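 note: higher means compound restores mutant binding toward wildtype level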
MEKK3 confirm: confirmation of inhibitors of MEK5 binding to human MEKK3; shares compounds with MEKK3 PB1 HTS; bead flow cytometry, Alexa488-MEK5 binding to MEKK3; stronger effect = lower value; binding response (% of control), % at 10 µM; 5,900 tested, 1.8% active;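 active = binding response below 72% of control, or above a set upper limit, though filed actives all read lower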
Hits are given with their value; [ ] = another dose, or the depositor's remark.

Screening CC1(C)CC(CC(=O)Nc2nccs2)(c2ccccc2)CCO1 (stereo not drawn) returned MEKK2 WT-MEK5 inactive, ABCG2 block inactive, WT yeast gro inh inactive, MEKK2mut PB1 HTS inactive, MEKK3 PB1 HTS inactive and ABCB1 inh inactive.
For COc1cc(OC)c(NC(=O)C2CCCO2)cc1Cl (stereo not drawn) the results were MEKK2 WT-MEK5 inactive, MEKK2mut PB1 HTS inactive and MEKK3 PB1 HTS inactive.
Screening CC(C)n1cc(CN2CCN(CCc3ccccc3)C(CCO)C2)cn1 (stereo not drawn) returned MEKK2 WT-MEK5 inactive, ABCG2 block inactive, WT yeast gro inh inactive, MEKK2mut PB1 HTS inactive, MEKK3 PB1 HTS inactive and ABCB1 inh inactive.
For O=C(NCC1COc2ccccc2O1)c1ccc(Br)s1 (stereo not drawn) the results were MEKK2 WT-MEK5 inactive, MEKK2mut PB1 HTS inactive and MEKK3 PB1 HTS inactive.
`Cc1ccc(Cn2c(=N)n(CC(=O)c3ccc([N+](=O)[O-])cc3)c3ccccc32)cc1` gave MEKK2 WT-MEK5 153, ABCG2 block inactive, WT yeast gro inh inactive, MEKK2mut PB1 HTS 60, MEKK3 PB1 HTS inactive, ABCB1 inh inactive, MEKK2wt confirm inactive, MEKK2mut confirm inactive and MEKK3 confirm inactive.
For O=C(CSCc1ccc(Br)cc1)N=Nc1c(O)[nH]c2ccccc12 the results were MEKK2 WT-MEK5 inactive, ABCG2 block inactive, WT yeast gro inh inactive, MEKK2mut PB1 HTS inactive, MEKK3 PB1 HTS 146, ABCB1 inh inactive, MEKK2wt confirm inactive, MEKK2mut confirm inactive and MEKK3 confirm inactive.
For CN(C(=S)NC(=O)CCCOc1ccc(Cl)cc1Cl)c1ccccc1 the results were MEKK2 WT-MEK5 inactive, ABCG2 block inactive, WT yeast gro inh inactive, MEKK2mut PB1 HTS inactive, MEKK3 PB1 HTS inactive and ABCB1 inh inactive.
Screening CCOc1ccccc1NC(=O)CC1SC(=N)N(c2ccccc2)C1=O (stereo not drawn) returned MEKK2 WT-MEK5 inactive, ABCG2 block inactive, WT yeast gro inh inactive, MEKK2mut PB1 HTS inactive, MEKK3 PB1 HTS 139, ABCB1 inh inactive, MEKK2wt confirm inactive, MEKK2mut confirm inactive and MEKK3 confirm inactive.
COC(=O)c1ccc(NC(=O)c2cc[n+](Cc3ccccc3)cc2)cc1 was read as MEKK2 WT-MEK5 inactive, MEKK2mut PB1 HTS inactive and MEKK3 PB1 HTS inactive.
Screening O=C(Nc1ccc(N2CCCCC2)cc1)c1cncc(Br)c1 returned MEKK2 WT-MEK5 38[inhibitor], ABCG2 block inactive, WT yeast gro inh inactive, MEKK2mut PB1 HTS inactive, MEKK3 PB1 HTS inactive, ABCB1 inh inactive, MEKK2wt confirm inactive, MEKK2mut confirm inactive and MEKK3 confirm inactive.
COc1ccccc1NC(=O)CSc1nnc(CC(=O)Nc2ccccc2F)n1C was read as MEKK2 WT-MEK5 inactive, MEKK2mut PB1 HTS inactive and MEKK3 PB1 HTS inactive.
`COc1c(Cl)ccc(Cl)c1C(=O)NC(=S)N1CCOCC1` gave MEKK2 WT-MEK5 inactive, ABCG2 block inactive, WT yeast gro inh inactive, MEKK2mut PB1 HTS inactive, MEKK3 PB1 HTS inactive and ABCB1 inh inactive.
For CCOc1nc(N(C)C)nc(-n2nnc(C(C)=O)c2C)n1 the results were MEKK2 WT-MEK5 inactive, ABCG2 block inactive, WT yeast gro inh inactive, MEKK2mut PB1 HTS inactive, MEKK3 PB1 HTS inactive and ABCB1 inh inactive.
CN(C)CCCN1c2ccccc2Sc2ccccc21 was read as MEKK2 WT-MEK5 inactive, ABCG2 block inactive, WT yeast gro inh inactive, MEKK2mut PB1 HTS inactive, MEKK3 PB1 HTS inactive and ABCB1 inh inactive.
`Cc1cc(NC(=O)CSc2ccc(-c3ccc4c(c3)OCO4)nn2)no1` gave MEKK2 WT-MEK5 inactive, ABCG2 block inactive, WT yeast gro inh inactive, MEKK2mut PB1 HTS inactive, MEKK3 PB1 HTS inactive and ABCB1 inh inactive.
For Cc1ccc(C)c(S(=O)(=O)N2CCN(CC(=O)Nc3sccc3C#N)CC2)c1 the results were MEKK2 WT-MEK5 inactive, ABCG2 block inactive, WT yeast gro inh inactive, MEKK2mut PB1 HTS inactive, MEKK3 PB1 HTS 162.0, ABCB1 inh inactive, MEKK2wt confirm inactive, MEKK2mut confirm inactive and MEKK3 confirm inactive.
For C=CCNS(=O)(=O)c1cccc2cc(C(=O)O)c(O)cc12 the results were MEKK2 WT-MEK5 136, ABCG2 block inactive, WT yeast gro inh inactive, MEKK2mut PB1 HTS inactive, MEKK3 PB1 HTS 134, ABCB1 inh inactive, MEKK2wt confirm inactive, MEKK2mut confirm inactive and MEKK3 confirm inactive.
COc1cccc(OC)c1OCCCCCCN1CCN(C)CC1 was read as MEKK2 WT-MEK5 inactive, MEKK2mut PB1 HTS inactive and MEKK3 PB1 HTS inactive.
Screening COCCNc1nnc(SCC(=O)Nc2cc(-c3ccccc3)nn2-c2ccccc2)s1 returned MEKK2 WT-MEK5 inactive, ABCG2 block inactive, WT yeast gro inh inactive, MEKK2mut PB1 HTS inactive, MEKK3 PB1 HTS 68[inhibitor], ABCB1 inh inactive, MEKK2wt confirm inactive, MEKK2mut confirm inactive and MEKK3 confirm inactive.
`Cc1nonc1C(=O)N1CCCC(Nc2ccc(C(C)C)cc2)C1` (stereo not drawn) gave MEKK2 WT-MEK5 inactive, MEKK2mut PB1 HTS inactive and MEKK3 PB1 HTS inactive.
Cc1oc(-c2ccccc2)cc1C(=O)NCc1ccncc1 was read as MEKK2 WT-MEK5 56.0[inhibitor], MEKK2mut PB1 HTS inactive, MEKK3 PB1 HTS inactive, MEKK2wt confirm inactive, MEKK2mut confirm inactive and MEKK3 confirm inactive.
Cc1ccccc1C1NC(c2ccccc2C)C(C)C(=O)C1C (stereo not drawn) was read as MEKK2 WT-MEK5 inactive, MEKK2mut PB1 HTS inactive and MEKK3 PB1 HTS inactive.
Screening N#Cc1ccsc1NC(=O)CN1CCN(c2ccccc2O)CC1 returned MEKK2 WT-MEK5 inactive, ABCG2 block inactive, WT yeast gro inh inactive, MEKK2mut PB1 HTS inactive, MEKK3 PB1 HTS 64.0[inhibitor], ABCB1 inh inactive, MEKK2wt confirm inactive, MEKK2mut confirm inactive and MEKK3 confirm inactive.
`CC(=O)c1ccc(NC(=O)C2CC(=O)N(C(C)C)C2)cc1` (stereo not drawn) gave MEKK2 WT-MEK5 inactive, ABCG2 block inactive, WT yeast gro inh inactive, MEKK2mut PB1 HTS inactive, MEKK3 PB1 HTS inactive and ABCB1 inh inactive.
CC1(C)Cc2nc3nc(SCC(=O)Nc4ccccc4)nc(N)c3cc2CO1 was read as MEKK2 WT-MEK5 inactive, ABCG2 block inactive, WT yeast gro inh inactive, MEKK2mut PB1 HTS inactive, MEKK3 PB1 HTS inactive and ABCB1 inh inactive.
For Cc1ccccc1OCC(=O)Nc1ccc(S(=O)(=O)Nc2ccccn2)cc1 the results were MEKK2 WT-MEK5 inactive, ABCG2 block inactive, WT yeast gro inh inactive, MEKK2mut PB1 HTS inactive, MEKK3 PB1 HTS 136, ABCB1 inh inactive, MEKK2wt confirm inactive, MEKK2mut confirm inactive and MEKK3 confirm inactive.
